In the library only some 12% were active in any assay of this set; here they are far more common.
Lmaj promast: inhibitors of Leishmania major promastigote growth. 200,000 tested, 9% active. inhibition, % at 10 µM. Leishmania major promastigotes, resazurin fluorescence viability;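 note: promastigotes grown with compound for 44 hours at 28 °C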
Wee1 degr inh: blocks degradation of human Wee1 kinase | HeLa Luc-Wee1K328M stability, luciferase luminescence; 100% = proteasome inhibitor MG132 effect | reporter increase, % at 5 µM | 220,000 tested, 1.2% active;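 active = activation above the mean of all tested compounds plus 3 SD, set per screening run, cut at about 8.8% in these data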;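 note: cells exposed to compound for 20 h before luminescence read; 0% = DMSO alone and 100% = MG132 at 30 µM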
Target sequence (P30291 whole entry K328M): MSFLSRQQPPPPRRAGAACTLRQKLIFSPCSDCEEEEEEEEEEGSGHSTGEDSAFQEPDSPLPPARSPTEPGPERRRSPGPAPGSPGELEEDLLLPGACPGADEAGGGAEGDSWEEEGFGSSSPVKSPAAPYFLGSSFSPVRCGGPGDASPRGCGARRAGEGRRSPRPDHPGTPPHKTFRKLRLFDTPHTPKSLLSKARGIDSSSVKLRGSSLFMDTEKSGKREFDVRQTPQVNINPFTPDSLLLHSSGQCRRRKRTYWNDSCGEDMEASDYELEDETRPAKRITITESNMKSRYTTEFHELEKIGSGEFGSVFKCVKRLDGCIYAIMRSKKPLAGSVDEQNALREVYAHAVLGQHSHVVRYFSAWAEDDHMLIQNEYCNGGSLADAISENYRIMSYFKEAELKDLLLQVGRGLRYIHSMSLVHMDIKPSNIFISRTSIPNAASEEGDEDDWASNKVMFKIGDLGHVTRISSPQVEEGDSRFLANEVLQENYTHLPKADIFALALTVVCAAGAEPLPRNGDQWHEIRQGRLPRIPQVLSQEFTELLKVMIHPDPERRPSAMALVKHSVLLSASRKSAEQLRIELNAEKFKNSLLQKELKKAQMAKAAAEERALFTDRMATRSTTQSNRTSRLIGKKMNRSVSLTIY
PKD1 inh: blocks activity of human protein kinase D1. Q15139. PKD1 kinase fluorescence polarization assay. inhibition, % (test concentration not listed). 200,000 tested, 0.056% active. AID 797
Arbovirus anti: arbovirus infection inhibition | arbovirus infection cell-based antiviral screen | inhibition, % at 10 µM | 200,000 tested, 0.37% active | AID 1251; in the data active = inhibition above about 30%
CHOP inh: inhibitors of CHOP induction in ER stress response. CHO-K1 CHOP-promoter luciferase, tunicamycin-induced, 15-18 h. inhibition, % at 10 µM. 220,000 tested, 3.8% active. AID 2732;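 active = compounds that reduced the stress-induced luciferase reporter signal by more than about 70% of percent inhibition, limit read from the data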;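 note: 0% = tunicamycin plus vehicle and 100% = wells without tunicamycin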
Rad51 HR inh: Rad51 (human) homologous recombination inhibition. Q06609. hRad51 DNA strand exchange, fluorescence dequenching. inhibition, % at 10 µM. 200,000 tested, 0.085% active;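 active = inhibition above 40% at the single screening dose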;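 note: 0% = DMSO control wells and 100% = blanks with heterologous ssDNA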
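Test system: preformed human Rad51 ssDNA filaments; also added: Donor/quencher-labelled 47-bp dsDNA substrate; doses: 10 µM final, single point; times: 37 °C 15-min filament assembly, 30-min compound preincubation, 15-min exchange; detection: FRET fluorescence dequenching, excitation 485 nm, emission 520 nm; read-out basis: Fluorescence-based percent inhibition, control- and blank-normalised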
Active calls of the source: *. Cut-off read from the data, not from the text of the source, unless noted: active = inhibition above about 50%; inactive = the rest.

`CCN(CC)c1nc(OCCNC(=O)Nc2ccccc2)nc(N(CC)CC)n1` gave Lmaj promast 26.5, Wee1 degr inh 0.0, PKD1 inh 0.1, Arbovirus anti -34.6, CHOP inh 90.0* and Rad51 HR inh 18.5.
`O=C(O)c1ccc(-c2nnn(Cc3cccc(C(F)(F)F)c3)n2)cc1` gave Wee1 degr inh 3.7, CHOP inh -16.8 and Rad51 HR inh 4.7.
`O=C(CCCSc1nc2ccccc2[nH]1)N1CCN(c2ccc([N+](=O)[O-])cc2)CC1` gave Lmaj promast 6.9, Wee1 degr inh 0.1, PKD1 inh -7.4, Arbovirus anti -1.2, CHOP inh 73.1* and Rad51 HR inh 0.2.
O=C(CCCOc1ccc(Cl)cc1Cl)N/N=C/c1cccc([N+](=O)[O-])c1 was read as Lmaj promast 0.5, Wee1 degr inh -2.1, PKD1 inh 1.2, Arbovirus anti -11.1, CHOP inh 75.9* and Rad51 HR inh 14.3.
`CN(C)CCNC(=S)Nc1ccc(F)c(F)c1F` gave Lmaj promast 3.6, Wee1 degr inh 0.5, PKD1 inh -4.2, Arbovirus anti 0.8, CHOP inh 8.2 and Rad51 HR inh 17.6.
For O=c1[nH]n(-c2cccc3cccnc23)c(=O)c2ccccc12 the results were Lmaj promast 18.0, Wee1 degr inh -0.3, PKD1 inh 4.5, Arbovirus anti -5.2, CHOP inh 46.9 and Rad51 HR inh -8.9.
CC(C)COc1ccc(C(=O)OC2CC(C)(C)OCC2CN(C)C)cc1 (stereo unspecified) was read as Lmaj promast 29.6, Wee1 degr inh 5.2, PKD1 inh -3.0, Arbovirus anti -6.8, CHOP inh 70.6* and Rad51 HR inh 13.4.
For N=c1ccn(CC(=O)c2ccc(-c3ccccc3)cc2)cc1 the results were Lmaj promast 99.0*, Wee1 degr inh -1.7, PKD1 inh -5.4, Arbovirus anti -21.9, CHOP inh -9.9 and Rad51 HR inh -18.2.
Screening Brc1ccc(Nc2ncnc3[nH]ncc23)cc1 returned Wee1 degr inh 8.4, CHOP inh 20.3 and Rad51 HR inh 7.5.
COC(=O)C(CC(=O)c1cccc(OC)c1)c1ccc(F)cc1 (stereo unspecified) was read as Lmaj promast -3.2, Wee1 degr inh -0.1, PKD1 inh -1.2, Arbovirus anti -2.9, CHOP inh 2.3 and Rad51 HR inh 7.6.
`CSC(=Nc1ccccc1)C(C#N)c1nc2ccccc2[nH]1` (stereo unspecified) gave Wee1 degr inh 1.6, CHOP inh 82.0* and Rad51 HR inh -12.0.
`COC(C(=O)NNC(=O)CCc1ccccc1)c1ccccc1` (stereo unspecified) gave Lmaj promast -4.0, Wee1 degr inh 6.4, PKD1 inh 2.2, Arbovirus anti 3.2, CHOP inh 14.4 and Rad51 HR inh 3.9.
N#C/C(=C\c1ccc(-c2cccc([N+](=O)[O-])c2)o1)C(=O)N1CCOCC1 was read as Lmaj promast 5.8, Wee1 degr inh -2.9, PKD1 inh 2.8, Arbovirus anti -5.8, CHOP inh -17.8 and Rad51 HR inh -1.8.
CCOc1cccc(CN2CCN(Cc3ccc(C)o3)C(CCO)C2)c1O (stereo unspecified) was read as Lmaj promast 11.4, Wee1 degr inh 9.3*, PKD1 inh 1.5, Arbovirus anti 0.1, CHOP inh 31.8 and Rad51 HR inh 8.8.
CCSc1nnc(NC(=O)c2cc(OC)c(OC)c(OC)c2)s1 was read as Lmaj promast -8.3, Wee1 degr inh 2.0, PKD1 inh 1.8, Arbovirus anti 16.1, CHOP inh 0.9 and Rad51 HR inh 7.2.
`N=C1/C(=C/c2coc3ccccc3c2=O)C(=O)N=C2SC(c3ccco3)=NN12` gave Wee1 degr inh -3.7 and CHOP inh -12.4.
Screening Cc1ccc(C(NC(=O)C2CCCCC2)c2c(O)ccc3ccccc23)cc1 (stereo unspecified) returned Lmaj promast 97.4*, Wee1 degr inh 0.2, PKD1 inh 13.3, Arbovirus anti 1.1, CHOP inh 62.8 and Rad51 HR inh -377.6.
`COc1ccc(NC(=O)c2cc3c(=O)n4ccccc4nc3n2C)cc1OC` gave Lmaj promast -0.2, Wee1 degr inh 8.7, PKD1 inh -5.2, Arbovirus anti 4.3, CHOP inh 77.9* and Rad51 HR inh -12.8.
`CCc1nnc(NS(=O)(=O)c2ccc(N/C=C\C(=O)c3ccc4ccccc4c3)cc2)s1` gave Lmaj promast 53.9*, Wee1 degr inh 1.8, PKD1 inh -5.6, Arbovirus anti 34.2*, CHOP inh 12.6 and Rad51 HR inh 1.7.
For Oc1ccc(-c2cn3c(n2)SCC3)cc1O the results were Lmaj promast 97.9*, Wee1 degr inh 0.3, PKD1 inh -7.6, Arbovirus anti 1.6, CHOP inh -2.5 and Rad51 HR inh 19.6.
N/C(=N\c1nc2ccccc2o1)NC(=O)c1ccc(Cl)cc1 was read as Lmaj promast 16.9, Wee1 degr inh -0.3, PKD1 inh -5.2, Arbovirus anti 0.7, CHOP inh -20.3 and Rad51 HR inh 4.8.
`CCN(c1ccccc1)S(=O)(=O)c1ccc(OC)c(NC(=O)c2cccs2)c1` gave Lmaj promast 96.4*, Wee1 degr inh 7.8, PKD1 inh 7.7, Arbovirus anti -7.4, CHOP inh 8.4 and Rad51 HR inh -7.7.
`O=C(CSc1nc2scc(-c3ccco3)c2c(=O)n1-c1ccccc1)NCC1CCCO1` (stereo unspecified) gave Lmaj promast -1.9, Wee1 degr inh -0.1, PKD1 inh -9.9, Arbovirus anti 3.1, CHOP inh 100.5* and Rad51 HR inh 5.1.
`COc1ccc(NC(=O)N2CCN(c3nc4ccccc4n3C(C)C)CC2)cc1` gave Lmaj promast 5.5, Wee1 degr inh -1.1, PKD1 inh -8.1, Arbovirus anti -5.0, CHOP inh 17.2 and Rad51 HR inh -1.1.
Screening CS(=O)(=O)N1CCCC(C(=O)Nc2ccc(F)cc2F)C1 (stereo unspecified) returned Lmaj promast -9.3, Wee1 degr inh -2.1, PKD1 inh -11.4, Arbovirus anti -0.4, CHOP inh -6.0 and Rad51 HR inh 1.3.
CCn1c(/C=C/Nc2ccccc2)[n+](CC)c2cc(Cl)c(Cl)cc21 was read as Lmaj promast 100.4*, Wee1 degr inh 0.1, PKD1 inh -0.3, Arbovirus anti -27.0, CHOP inh 27.7 and Rad51 HR inh 10.1.
For CCCCOc1ccccc1C1C(C(=O)OC)=CN(CC)C=C1C(=O)OC the results were Lmaj promast 60.9*, Wee1 degr inh 2.1, PKD1 inh 2.8, Arbovirus anti -15.6 and CHOP inh 15.2.
`c1coc(-c2ccnc3ncnn23)c1` gave Lmaj promast -3.7, Wee1 degr inh -0.4, PKD1 inh -6.3, Arbovirus anti 1.9, CHOP inh -9.5 and Rad51 HR inh 5.0.

Screening data: PubChem BioAssay, several laboratories
